16 molecules from PMC8853710 (Journal of Enzyme Inhibition and Medicinal Chemistry, 2019) can be followed below.

Molecules are shown by their SMILES. pIC50: −log10 of the molar value. ≈ marks a conversion by molar mass, not a printed value. Read-outs that look alike come from different tables or passages of the source. Some results are limits rather than exact numbers.

For data set [1], the target named is Hsp90α (Homo sapiens, UniProt P07900). The data set is described as follows: Kinase inhibition assay, Hsp90α. It counts as biochemical.
In data set [2] the target is VEGFR2 (Homo sapiens, UniProt P35968). Put plainly: Kinase inhibition assay, VEGFR2. It counts as biochemical.
For data set [3], the system named is B16 melanoma cell line. Put plainly: Cell proliferation. It counts as cell-based. The conditions noted are these: for B16 GI ratio: B16 cells, test concentration not given; for IC50: Mus musculus, read-out: IC50, B16 melanoma cell line.
In data set [4] the target is EGFR (Homo sapiens, UniProt P00533). Put plainly: Kinase inhibition assay, EGFR. It counts as biochemical.
In data set [5] the target is PI3Kα (Homo sapiens, UniProt P42336). The data set is described as follows: Kinase inhibition assay, PI3Kα. It counts as biochemical.
For data set [6], the system named is B16 cells. The data set is described as follows: Cell cycle analysis by PI staining flow cytometry. It counts as cell-based. The conditions noted are these: 24 h treatment. A general note: In flow cytometry, cells or beads pass a laser one at a time.
The test system of data set [7] is B16 cells. Put plainly: Wound-healing cell migration assay. It counts as cell-based. The conditions noted are these: 24 h of exposure, dose-dependent. In a few lines: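 B16 cells were seeded at 1 × 10^5 per well in 6-well plates in DMEM and grown overnight. Three scratches per well were made with a 200 µl pipette tip. After a PBS wash, serum-free DMEM containing various compound concentrations or DMSO was added. Migration was assessed by light microscopy between 0 h and 24 h.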

For data set [8], the system named is B16 cells. The data set is described as follows: Western blotting of B16 melanoma cell extracts. It counts as cell-based. The method, boiled down: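 Total protein was extracted from treated B16 cells, separated by SDS-PAGE (7.5–15% gels, chosen by protein size) and transferred to PVDF. Membranes were blocked with 5% BSA, incubated with primary antibodies on ice overnight, then with HRP-conjugated secondary antibodies for 1 h at room temperature. Bands were detected by ECL. Migration- and invasion-related proteins were assessed at 20 and 40 μg/mL.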

Data set [9] concerns B16 melanoma xenograft. The data set is described as follows: B16 subcutaneous tumor xenograft model. It counts as in vivo, C57BL/6J mice. To be noted: for tumor growth inhibition ratio: B16 subcutaneous xenograft, C57BL/6J mice, once a day. In a few lines: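 Female C57BL/6J mice, 8–12 weeks old, received B16 cells subcutaneously in the dorsal flank (5 × 105 in 100 μL PBS). Groups of 8 were dosed once a day with test compound or NS control. Tumours were measured every two days and volume was taken as a×b2×0.5. Excised tumours were formalin-fixed, paraffin-embedded, sectioned, and stained for TUNEL, EGFR, Akt, pAkt473 and Ki67.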

In data set [10] the test system is B16 cells. The data set is described as follows: Flow cytometry with annexinV/PI dual staining. The conditions noted are these: 24 h incubation. It counts as cell-based.
Data set [11] relates to several cancer cells (B16, HepG2, A549, SW620, MCF-7, Hela). Put plainly: Cytotoxic activity in several cancer cells. It counts as cell-based. The conditions noted are these: Figure 5(A). In a few lines: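 Cells were kept in DMEM with 10% FBS at 37 °C and 5% CO2 and used in exponential growth. They were seeded at 3–6 × 10^3 cells/well for 24 h, then given DMSO or various compound concentrations for 24 or 48 h. MTT (0.5 mg/mL in medium) was added for 3 h at 37 °C and dissolved in DMSO; absorbance was read at 570 nm. Three experiments, each in triplicate.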

Data set [12] deals with B16 cells. The data set is described as follows: Colony formation assay. It counts as cell-based. To be noted: 8m-incubated B16 cells vs control group.
In data set [13] the test system is B16 cells. The data set is described as follows: Transwell Matrigel invasion assay. It counts as cell-based. The conditions noted are these: dose-dependent. The method, boiled down: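 Transwell chambers with 8-μm pores and Matrigel-precoated top chambers were used. B16 cells (1 × 105) in serum-free medium went into the top chamber, with DMEM in the bottom chamber. Invaded cells were stained with crystal violet and counted under a microscope in triplicate.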

VEGFR2, sequence (P35968 20-1356): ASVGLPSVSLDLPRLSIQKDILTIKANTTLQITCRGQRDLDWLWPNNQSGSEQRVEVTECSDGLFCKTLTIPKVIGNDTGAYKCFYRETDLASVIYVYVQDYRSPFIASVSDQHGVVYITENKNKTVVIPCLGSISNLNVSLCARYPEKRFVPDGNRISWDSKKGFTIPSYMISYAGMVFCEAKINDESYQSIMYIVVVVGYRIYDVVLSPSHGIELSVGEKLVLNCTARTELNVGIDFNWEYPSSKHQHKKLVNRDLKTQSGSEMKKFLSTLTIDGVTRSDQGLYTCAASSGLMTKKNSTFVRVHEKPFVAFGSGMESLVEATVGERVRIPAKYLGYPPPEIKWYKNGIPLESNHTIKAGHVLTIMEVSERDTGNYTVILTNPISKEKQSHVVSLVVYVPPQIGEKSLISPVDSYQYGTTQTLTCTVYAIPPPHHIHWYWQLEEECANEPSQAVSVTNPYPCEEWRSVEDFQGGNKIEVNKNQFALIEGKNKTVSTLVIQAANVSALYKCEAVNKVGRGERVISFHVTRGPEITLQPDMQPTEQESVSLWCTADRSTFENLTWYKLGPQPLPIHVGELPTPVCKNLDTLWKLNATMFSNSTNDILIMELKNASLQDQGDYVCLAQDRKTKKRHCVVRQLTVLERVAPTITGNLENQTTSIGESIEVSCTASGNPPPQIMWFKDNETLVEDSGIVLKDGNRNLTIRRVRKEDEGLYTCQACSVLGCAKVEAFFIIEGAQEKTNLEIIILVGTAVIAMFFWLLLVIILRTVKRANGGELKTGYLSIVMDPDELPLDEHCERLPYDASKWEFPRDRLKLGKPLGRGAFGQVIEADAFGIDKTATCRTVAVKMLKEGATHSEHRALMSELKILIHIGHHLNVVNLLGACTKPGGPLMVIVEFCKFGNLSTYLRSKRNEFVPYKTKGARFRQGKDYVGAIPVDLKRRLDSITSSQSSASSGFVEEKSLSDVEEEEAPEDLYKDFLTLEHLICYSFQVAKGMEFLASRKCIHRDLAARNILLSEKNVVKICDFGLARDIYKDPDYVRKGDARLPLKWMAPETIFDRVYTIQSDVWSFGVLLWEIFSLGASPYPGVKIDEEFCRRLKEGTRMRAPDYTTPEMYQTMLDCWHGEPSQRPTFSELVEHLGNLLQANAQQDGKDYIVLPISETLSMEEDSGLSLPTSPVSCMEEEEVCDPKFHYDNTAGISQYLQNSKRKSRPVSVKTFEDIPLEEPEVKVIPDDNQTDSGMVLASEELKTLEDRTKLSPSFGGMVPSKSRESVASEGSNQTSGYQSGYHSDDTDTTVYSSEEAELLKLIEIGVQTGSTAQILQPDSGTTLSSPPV
PI3Kα, sequence (P42336 whole entry): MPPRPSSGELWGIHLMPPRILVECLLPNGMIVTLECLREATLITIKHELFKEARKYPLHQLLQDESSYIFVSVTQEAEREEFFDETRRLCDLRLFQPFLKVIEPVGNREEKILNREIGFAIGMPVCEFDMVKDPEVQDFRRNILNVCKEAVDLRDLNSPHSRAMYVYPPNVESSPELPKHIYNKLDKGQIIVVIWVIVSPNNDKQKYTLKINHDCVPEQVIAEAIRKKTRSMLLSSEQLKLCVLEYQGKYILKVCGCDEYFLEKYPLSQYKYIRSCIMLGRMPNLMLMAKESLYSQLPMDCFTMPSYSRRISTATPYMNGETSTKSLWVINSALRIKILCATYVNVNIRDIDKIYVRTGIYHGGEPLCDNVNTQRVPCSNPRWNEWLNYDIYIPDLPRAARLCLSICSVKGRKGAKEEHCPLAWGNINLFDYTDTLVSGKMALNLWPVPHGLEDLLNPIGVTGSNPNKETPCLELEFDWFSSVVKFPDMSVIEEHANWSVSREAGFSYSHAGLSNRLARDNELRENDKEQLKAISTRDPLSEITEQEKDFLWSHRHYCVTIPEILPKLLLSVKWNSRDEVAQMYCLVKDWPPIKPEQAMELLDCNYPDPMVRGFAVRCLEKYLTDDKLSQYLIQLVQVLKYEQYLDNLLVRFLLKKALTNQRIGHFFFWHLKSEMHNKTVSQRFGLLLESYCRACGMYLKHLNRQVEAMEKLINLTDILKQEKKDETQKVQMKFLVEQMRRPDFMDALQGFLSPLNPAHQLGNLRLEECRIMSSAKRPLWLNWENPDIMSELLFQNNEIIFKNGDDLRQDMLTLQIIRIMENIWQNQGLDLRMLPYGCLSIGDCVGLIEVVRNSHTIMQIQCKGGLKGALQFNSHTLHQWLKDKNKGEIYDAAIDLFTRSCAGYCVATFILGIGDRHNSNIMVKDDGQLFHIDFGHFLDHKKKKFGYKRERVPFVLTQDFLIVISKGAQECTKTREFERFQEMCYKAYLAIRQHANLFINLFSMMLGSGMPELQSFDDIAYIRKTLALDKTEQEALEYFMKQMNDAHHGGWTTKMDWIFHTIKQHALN
PI3Kα, sequence (P27986 whole entry partner): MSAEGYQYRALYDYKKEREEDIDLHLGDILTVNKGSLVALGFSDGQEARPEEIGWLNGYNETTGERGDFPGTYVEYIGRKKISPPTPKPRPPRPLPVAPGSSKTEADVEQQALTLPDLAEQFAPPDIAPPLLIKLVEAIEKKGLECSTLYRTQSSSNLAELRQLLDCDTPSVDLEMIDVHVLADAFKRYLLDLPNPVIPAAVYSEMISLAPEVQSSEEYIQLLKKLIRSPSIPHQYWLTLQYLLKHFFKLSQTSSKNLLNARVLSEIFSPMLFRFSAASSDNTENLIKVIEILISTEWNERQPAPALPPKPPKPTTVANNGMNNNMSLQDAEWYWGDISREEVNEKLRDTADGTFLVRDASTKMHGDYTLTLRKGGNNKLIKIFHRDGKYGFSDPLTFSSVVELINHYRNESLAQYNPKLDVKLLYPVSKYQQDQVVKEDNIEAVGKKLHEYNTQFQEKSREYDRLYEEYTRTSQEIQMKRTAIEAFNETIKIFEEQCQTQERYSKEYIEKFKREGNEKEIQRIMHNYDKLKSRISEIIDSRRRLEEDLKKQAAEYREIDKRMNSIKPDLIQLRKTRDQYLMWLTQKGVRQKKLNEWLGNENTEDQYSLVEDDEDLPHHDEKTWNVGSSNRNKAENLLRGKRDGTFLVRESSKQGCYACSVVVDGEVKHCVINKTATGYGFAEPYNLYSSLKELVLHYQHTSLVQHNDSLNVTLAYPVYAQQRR
EGFR, sequence (P00533 25-1210): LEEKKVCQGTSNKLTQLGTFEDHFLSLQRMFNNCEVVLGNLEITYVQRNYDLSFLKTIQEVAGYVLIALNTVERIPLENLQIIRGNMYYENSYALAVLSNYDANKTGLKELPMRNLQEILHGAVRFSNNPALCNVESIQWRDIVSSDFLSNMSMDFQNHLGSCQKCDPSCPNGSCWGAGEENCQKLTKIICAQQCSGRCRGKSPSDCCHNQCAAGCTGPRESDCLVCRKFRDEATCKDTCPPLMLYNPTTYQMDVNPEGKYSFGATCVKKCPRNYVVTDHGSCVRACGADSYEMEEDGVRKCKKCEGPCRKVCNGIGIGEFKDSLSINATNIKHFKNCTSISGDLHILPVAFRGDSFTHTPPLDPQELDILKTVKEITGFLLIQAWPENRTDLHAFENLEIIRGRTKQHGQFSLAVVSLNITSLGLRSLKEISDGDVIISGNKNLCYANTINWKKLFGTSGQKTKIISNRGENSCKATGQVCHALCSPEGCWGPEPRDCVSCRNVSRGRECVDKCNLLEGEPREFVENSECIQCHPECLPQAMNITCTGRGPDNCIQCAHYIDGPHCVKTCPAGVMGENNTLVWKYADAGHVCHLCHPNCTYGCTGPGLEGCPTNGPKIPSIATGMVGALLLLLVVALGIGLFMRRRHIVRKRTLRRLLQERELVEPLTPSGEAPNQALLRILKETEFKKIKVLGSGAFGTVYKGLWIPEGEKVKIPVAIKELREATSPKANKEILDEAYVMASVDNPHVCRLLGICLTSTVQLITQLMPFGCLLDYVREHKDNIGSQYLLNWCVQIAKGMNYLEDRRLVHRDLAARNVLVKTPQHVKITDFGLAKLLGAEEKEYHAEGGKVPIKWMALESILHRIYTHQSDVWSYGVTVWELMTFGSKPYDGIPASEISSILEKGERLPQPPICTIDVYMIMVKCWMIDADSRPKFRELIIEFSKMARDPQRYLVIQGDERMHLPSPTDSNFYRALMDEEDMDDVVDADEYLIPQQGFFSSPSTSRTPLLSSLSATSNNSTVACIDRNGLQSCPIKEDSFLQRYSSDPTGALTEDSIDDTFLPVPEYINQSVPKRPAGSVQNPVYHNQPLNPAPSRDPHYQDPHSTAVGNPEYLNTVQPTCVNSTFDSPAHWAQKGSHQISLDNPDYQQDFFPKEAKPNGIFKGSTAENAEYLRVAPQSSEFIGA

In general, pIC50 refers to the negative decadic logarithm of the IC50, by convention in mol/L. In the case of `CCc1cccc(Nc2ncnc3sc4c(c23)CCN(C(=O)c2cc(C(C)C)c(O)cc2O)C4)c1` [Compound 8a, (2,4-dihydroxy-5-isopropylphenyl)(4-((3-ethylphenyl)amino)-5,8-dihydropyrido[4',3':4,5]thieno[2,3-d]pyrimidin-7(6H)-yl)methanone], the pIC50 is 6.43 in data set [1], less than 5.00 in [2] and 7.22 in data set [4]. Also, the “B16 GI ratio” value in data set [3] was determined as 26.8%.

Turning to `CC(C)c1cc(C(=O)N2CCc3c(sc4ncnc(Nc5ccc(Br)cc5)c34)C2)c(O)cc1O` [Compound 8b, (4-((4-bromophenyl)amino)-5,8-dihydropyrido[4',3':4,5]thieno[2,3-d]pyrimidin-7(6H)-yl)(2,4-dihydroxy-5-isopropylphenyl)methanone], the figures for the pIC50 in [1], in [2] and in [4] were 6.54, less than 5.00 and 7.30, respectively. For the same molecule, in data set [3], the “B16 GI ratio” value worked out at 33.6%.

For `CC(C)c1cc(C(=O)N2CCc3c(sc4ncnc(Nc5cccc(Cl)c5)c34)C2)c(O)cc1O` [Compound 8c, (4-((3-chlorophenyl)amino)-5,8-dihydropyrido[4',3':4,5]thieno[2,3-d]pyrimidin-7(6H)-yl)(2,4-dihydroxy-5-isopropylphenyl)methanone], the negative-log IC50 (pIC50) in [1] was 6.71; in data set [2], less than 5.00; in [4] it was 7.43. For the same molecule, the “B16 GI ratio” value in [3] amounted to 51.2%.

On to `Cc1cccc(Nc2ncnc3sc4c(c23)CCN(C(=O)c2cc(C(C)C)c(O)cc2O)C4)c1` [Compound 8d, (2,4-dihydroxy-5-isopropylphenyl)(4-(m-tolylamino)-5,8-dihydropyrido[4',3':4,5]thieno[2,3-d]pyrimidin-7(6H)-yl)methanone], for which the negative logarithm of the IC50 (pIC50) in [1] was 6.50; in data set [2], less than 5.00; in data set [4] it was 7.29. Also, the “B16 GI ratio” value in data set [3] was 41.7%.

On to `CC(C)c1cc(C(=O)N2CCc3c(sc4ncnc(Nc5cccc(F)c5)c34)C2)c(O)cc1O` [Compound 8e, (2,4-dihydroxy-5-isopropylphenyl)(4-((3-fluorophenyl)amino)-5,8-dihydropyrido[4',3':4,5]thieno[2,3-d]pyrimidin-7(6H)-yl)methanone], for which the figures for the pIC50 in data set [1], in data set [2] and in data set [4] were 6.64, less than 5.00 and 7.40, respectively. Moreover, the “B16 GI ratio” value in data set [3] is reported as 38.9%.

For the molecule `CC(C)c1cc(C(=O)N2CCc3c(sc4ncnc(Nc5ccc(Cl)cc5)c34)C2)c(O)cc1O` [Compound 8f, (4-((4-chlorophenyl)amino)-5,8-dihydropyrido[4',3':4,5]thieno[2,3-d]pyrimidin-7(6H)-yl)(2,4-dihydroxy-5-isopropylphenyl)methanone], the pIC50 in data set [1] is 6.50; in [2] it was less than 5.00; in data set [4], 7.12. For the same molecule, in data set [3], the “B16 GI ratio” value amounted to 29.5%.

Consider `COc1cccc(Nc2ncnc3sc4c(c23)CCN(C(=O)c2cc(C(C)C)c(O)cc2O)C4)c1` [Compound 8g, (2,4-dihydroxy-5-isopropylphenyl)(4-((3-methoxyphenyl)amino)-5,8-dihydropyrido[4',3':4,5]thieno[2,3-d]pyrimidin-7(6H)-yl)methanone], for which the negative-log IC50 (pIC50) is 6.68 in [1], less than 5.00 in [2] and 7.15 in [4]. For the same molecule, in data set [3], the “B16 GI ratio” value is 37.5%.

Take `CC(C)c1cccc(Nc2ncnc3sc4c(c23)CCN(C(=O)c2cc(C(C)C)c(O)cc2O)C4)c1` [Compound 8h, (2,4-dihydroxy-5-isopropylphenyl)(4-((3-isopropylphenyl)amino)-5,8-dihydropyrido[4',3':4,5]thieno[2,3-d]pyrimidin-7(6H)-yl)methanone]: the negative logarithm of the IC50 (pIC50) in data set [1] is 6.33; in [2], less than 5.00; in data set [4], 6.42. In data set [3], the “B16 GI ratio” value is recorded as 39.1%.

With `Cc1ccc(Nc2ncnc3sc4c(c23)CCN(C(=O)c2cc(C(C)C)c(O)cc2O)C4)c(C)c1` [Compound 8i, (2,4-dihydroxy-5-isopropylphenyl)(4-((2,4-dimethylphenyl)amino)-5,8-dihydropyrido[4',3':4,5]thieno[2,3-d]pyrimidin-7(6H)-yl)methanone], the results for the pIC50 in data set [1], in data set [2] and in data set [4] were 5.79, 6.77 and 6.24, respectively. For the same molecule, in data set [3], the “B16 GI ratio” value amounted to 24.8%.

In the case of `CC(C)c1cc(C(=O)N2CCc3c(sc4ncnc(Nc5cccc(O)c5)c34)C2)c(O)cc1O` [Compound 8j, (2,4-dihydroxy-5-isopropylphenyl)(4-((3-hydroxyphenyl)amino)-5,8-dihydropyrido[4',3':4,5]thieno[2,3-d]pyrimidin-7(6H)-yl)methanone], the negative logarithm of the IC50 (pIC50) in [1] was 6.68; in [2] it was 6.15; in data set [4], 6.83. Also, in data set [3], the “B16 GI ratio” value is on record as 36.0%.

Turning to `CC(C)c1cc(C(=O)N2CCc3c(sc4ncnc(N5CCCCC5)c34)C2)c(O)cc1O` [Compound 8k, (2,4-dihydroxy-5-isopropylphenyl)(4-(piperidin-1-yl)-5,8-dihydropyrido[4',3':4,5]thieno[2,3-d]pyrimidin-7(6H)-yl)methanone], the negative logarithm of the IC50 (pIC50) was 7.28 in data set [1] and 6.88 in data set [5]. In data set [3], the “B16 GI ratio” value was determined as 65.2%.

On to `CC(C)c1cc(C(=O)N2CCc3c(sc4ncnc(N5CCCC5)c34)C2)c(O)cc1O` [Compound 8l, (2,4-dihydroxy-5-isopropylphenyl)(4-(pyrrolidin-1-yl)-5,8-dihydropyrido[4',3':4,5]thieno[2,3-d]pyrimidin-7(6H)-yl)methanone], for which the results for the pIC50 in data set [1] and in data set [5] were 7.19 and 6.77, respectively. Besides, the “B16 GI ratio” value in data set [3] was 60.4%.

Broadly, the IC50 is the concentration that gives 50% inhibition. Consider `CC(C)c1cc(C(=O)N2CCc3c(sc4ncnc(N5CCOCC5)c34)C2)c(O)cc1O` [Compound 8m, (2,4-dihydroxy-5-isopropylphenyl)(4-morpholino-5,8-dihydropyrido[4',3':4,5]thieno[2,3-d]pyrimidin-7(6H)-yl)methanone], for which, in data set [6], the “cell counts in G1 phase” value is listed as “corresponding descent” and the “cell counts in G2 phase” value was “significantly increased”. For the same molecule, the “wound areas (cell migration)” value in data set [7] is on record as “minimal changes”. Also, in data set [8] (B16 cells), the “cleavage of apoptosis related proteins (western blot)” value is “cleavage of Caspase-3, Caspase-8, Caspase-9 and PARP”; the “expression levels of Hsp90 client proteins cdc37, CDK4, EGFR, bRaf and cRaf (western blot)” value is “remarkably suppressed”; the “expression levels of Hsp90α and Hsp70 (western blot)” value is on record as “declined”; the “p-Akt (Ser473), p-Akt (Thr308) and total Akt expression (western blot)” value was “downregulated”. Also, in [8] (B16 cells, 20, 40 μg/mL), the “E-cadherin expression (western blot)” value is on record as “up-regulated” and the “expression of MMPs, vimentin, N-cadherin, β-catenin, ZEB1 (western blot)” value is given as “remarkably down-regulated”. In [8] (B16 cells, total PI3Kα not influenced), the “autophosphorylation of PI3Kα (western blot)” value is “inhibited”. For the same molecule, the “apoptotic positive cells in tumor tissue (TUNEL)” value in data set [9] (B16 xenograft tumor sections, among all therapeutic groups) is reported as “highest number of apoptotic positive cells”. Further, the “Ki-67 positive cells in tumor tissue” value in [9] (B16 xenograft tumor sections, p < .01) is recorded as “most significant suppression”. For the same molecule, in [3] (B16, 24 h), the IC50 was approximately 0.56 µg/mL (≈ 1.23 µM). Further, in data set [3] (B16, 48 h), the IC50 was approximately 0.47 µg/mL (≈ 1.03 µM). The molecule also gave a pIC50 in data set [5] of 7.32. Further, the apoptotic positive cells result in data set [10] was “significant increase”. In addition, in [11], the “cytotoxic activity in several cancer cells” value is on record as “most potent in melanoma cells”. Further, the “clone formation, size and number of the colonies” value in data set [12] is reported as “dose-dependent decline”. Further, the “cell invasion (Matrigel Transwell)” value in data set [13] is “remarkable decrease”.

As to `CC(C)c1cc(C(=O)N2CCc3c(sc4ncnc(N(C)C)c34)C2)c(O)cc1O` [Compound 8n, (2,4-dihydroxy-5-isopropylphenyl)(4-(dimethylamino)-5,8-dihydropyrido[4',3':4,5]thieno[2,3-d]pyrimidin-7(6H)-yl)methanone], the figures for the pIC50 in data set [1] and in data set [5] were 7.10 and 6.25, respectively. For the same molecule, the “B16 GI ratio” value in [3] came out at 46.7%.

As for `CC(C)c1cc(-c2n[nH]c(=O)n2-c2ccc3c(ccn3C)c2)c(O)cc1O` [Ganetespib, reference compound], in data set [9], the “tumor growth inhibition ratio” value came to 57%.

Consider `Oc1cccc(-c2nc(N3CCOCC3)c3oc4ncccc4c3n2)c1` [PI-103, reference compound], for which the “tumor growth inhibition ratio” value in [9] amounted to 29%.
